Common to all, as to format: functional
For experiment [1], the system named is Escherichia coli. The experiment is described as follows: Antibacterial activity against Escherichia coli at 100 ug/ml after 18 hrs by cup plate method. To be noted: for zone of inhibition at 100 µg/mL: read-out: DIZ. A digest of the protocol:
(§1)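 Agar well diffusion on Mueller-Hinton agar. Inoculum was adjusted to a 0.5 McFarland standard (about […] × 10⁸ CFU/mL) and swabbed over the plate three times, rotating about 60° each time, then the rim was swabbed. Compounds in DMSO went into duplicate 6 mm wells. Plates were incubated at 37 °C for 18 h and inhibition zone diameter read to the nearest mm. DMSO negative control; streptomycin and ciprofloxacin positive controls.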

Experiment [2] deals with Bacillus subtilis. As to the kind of experiment: Antibacterial activity against Bacillus subtilis at 100 ug/ml after 18 hrs by cup plate method. The settings on record: for zone of inhibition at 100 µg/mL: read-out: DIZ. The gist of the method: as §1
The subject of experiment [3] is Klebsiella pneumoniae. As to the kind of experiment: Antibacterial activity against Klebsiella pneumoniae at 100 ug/ml after 18 hrs by cup plate method. To be noted: for zone of inhibition at 100 µg/mL: read-out: DIZ. The gist of the method: as §1
Experiment [4] has as its system Staphylococcus epidermidis. As to the kind of experiment: Antibacterial activity against Staphylococcus epidermidis at 50 ug/ml after 18 hrs by cup plate method. The settings on record: for zone of inhibition at 50 µg/mL: read-out: DIZ. A digest of the protocol: as §1
Experiment [5] concerns Klebsiella pneumoniae. The experiment is described as follows: Antibacterial activity against Klebsiella pneumoniae at 50 ug/ml after 18 hrs by cup plate method. The settings on record: for zone of inhibition at 50 µg/mL: read-out: DIZ. A digest of the protocol: as §1
The subject of experiment [6] is Escherichia coli. As to the kind of experiment: Antibacterial activity against Escherichia coli at 50 ug/ml after 18 hrs by cup plate method. The settings on record: for zone of inhibition at 50 µg/mL: read-out: DIZ. A digest of the protocol:
as §1

Experiment [7] relates to Mycobacterium tuberculosis. The experiment is described as follows: Antimycobacterial activity against Mycobacterium tuberculosis H37Rv after 3 to 4 weeks by broth microdilution assay. The gist of the method:
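MIC by broth microdilution on compounds active in a single-concentration primary screen. Plates incubated 3–4 weeks at 37 °C in a CO₂ incubator. Wells read visually for absence of growth turbidity.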
On the technique in general: Broth dilution looks for growth in wells or tubes with falling amounts of substance.

For experiment [8], the system named is Candida albicans. As to the kind of experiment: Antifungal activity against Candida albicans MTCC 227 at 100 ug/ml after 48 hrs by cup plate method. The settings on record: MTCC 227, 48 h, read-out: IZ. The gist of the method: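 Agar well (cup plate) diffusion on potato dextrose agar 39 g/L, with compounds dissolved in DMSO. Plates were incubated at 28 ± 2 °C for 48 h and inhibition zones measured to the nearest mm. Three replicates per treatment. Amphotericin B positive control; solvent control included.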

Experiment [9] deals with Bacillus subtilis. As to the kind of experiment: Antibacterial activity against Bacillus subtilis at 50 ug/ml after 18 hrs by cup plate method. The settings on record: for zone of inhibition at 50 µg/mL: read-out: DIZ. A digest of the protocol: as §1
In experiment [10] the test system is Staphylococcus aureus. The experiment is described as follows: Antibacterial activity against Staphylococcus aureus at 50 ug/ml after 18 hrs by cup plate method. To be noted: for zone of inhibition at 50 µg/mL: read-out: DIZ. A digest of the protocol:
as §1

Experiment [11] concerns Candida albicans. The experiment is described as follows: Antifungal activity against Candida albicans MTCC 227 at 50 ug/ml after 48 hrs by cup plate method. A digest of the protocol:
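Agar well (cup plate) diffusion on potato dextrose agar 39 g/L. Compounds dissolved in DMSO and loaded into 6 mm wells. Incubated at 28 ± 2 °C for 48 h. Inhibition zone diameter measured to the nearest millimetre, three replicates per treatment. DMSO solvent as negative control, amphotericin B as positive control.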

Experiment [12] concerns Staphylococcus epidermidis. The experiment is described as follows: Antibacterial activity against Staphylococcus epidermidis at 100 ug/ml after 18 hrs by cup plate method. To be noted: for zone of inhibition at 100 µg/mL: read-out: DIZ. A digest of the protocol: as §1
Experiment [13] deals with Pseudomonas aeruginosa. The experiment is described as follows: Antibacterial activity against Pseudomonas aeruginosa at 100 ug/ml after 18 hrs by cup plate method. The settings on record: for zone of inhibition at 100 µg/mL: read-out: DIZ. The gist of the method: as §1
For experiment [14], the system named is Pseudomonas aeruginosa. The experiment is described as follows: Antibacterial activity against Pseudomonas aeruginosa at 50 ug/ml after 18 hrs by cup plate method. To be noted: for zone of inhibition at 50 µg/mL: read-out: DIZ. A digest of the protocol: as §1
The subject of experiment [15] is Staphylococcus aureus. As to the kind of experiment: Antibacterial activity against Staphylococcus aureus at 100 ug/ml after 18 hrs by cup plate method. The settings on record: for zone of inhibition at 100 µg/mL: read-out: DIZ. A digest of the protocol: as §1
For experiment [16], the system named is Klebsiella pneumoniae. As to the kind of experiment: Antibacterial activity against Klebsiella pneumoniae at 25 ug/ml after 18 hrs by cup plate method. To be noted: read-out: DIZ. A digest of the protocol:
as §1

In experiment [17] the test system is Pseudomonas aeruginosa. The experiment is described as follows: Antibacterial activity against Pseudomonas aeruginosa at 25 ug/ml after 18 hrs by cup plate method. To be noted: read-out: DIZ. The gist of the method:
as §1

Converted amounts (≈) assume the structure as drawn. The source made the active and inactive calls.

For orientation: MIC means the smallest concentration in the dilution series that meets the test's criterion for growth inhibition. The low end stands for greater potency, the high end for weaker potency.

On to `O=C(c1ccc([N+](=O)[O-])o1)N1CCN(C2=NS(=O)(=O)c3ccccc3N2c2ccccc2)CC1`, for which the zone of inhibition at 100 µg/mL in experiment [1] was determined as 20 mm; in experiment [2], 19 mm; in [3] it was 11 mm; in [8], 17 mm; in experiment [12] it was 17 mm; in experiment [13], 16 mm. In addition, the zone of inhibition at 100 µg/mL in experiment [15] was found to be 15 mm. In addition, the zone of inhibition at 50 µg/mL was determined as 10 mm in experiment [4]; 10 mm in experiment [6]; 10 mm in [11] (MTCC 227, 48 h, read-out: IZ); 10 mm in experiment [14]. The “diameter of the inhibition zone (DIZ)” value in experiment [5], in experiment [9] and in [10] was “inactive” each time. In experiment [7], this compound gave an MIC above 16 mg/L.

Regarding `CCN1C(N2CCN(C(=O)c3ccc([N+](=O)[O-])o3)CC2)=NS(=O)(=O)c2ccccc21`, the “diameter of the inhibition zone (DIZ)” value in experiment [1], in experiment [2], in experiment [3], in experiment [4], in experiment [5] and in [6] was “inactive” in each case. Further, the “diameter of the inhibition zone (DIZ)” value in [9], in [10], in [12], in [13], in [14] and in experiment [15] was “inactive” each time. The MIC in [7] is above 16 mg/L. The zone of inhibition at 100 µg/mL in [8] is 10 mm. For the same compound, the “inhibition zone (IZ)” value in experiment [11] was “inactive”.

Turning to `CN1C(N2CCN(C(=O)c3ccc([N+](=O)[O-])o3)CC2)=NS(=O)(=O)c2ccccc21`, the “diameter of the inhibition zone (DIZ)” value in [1], in [2], in experiment [3], in experiment [5], in experiment [9] and in experiment [12] was “inactive” throughout. In addition, in experiment [13], the “diameter of the inhibition zone (DIZ)” value was “inactive”. Further, the zone of inhibition at 50 µg/mL is 10 mm in experiment [4], 9 mm in experiment [6], 17 mm in [10] and 10 mm in experiment [14]. For the same compound, the MIC in experiment [7] is 16 mg/L (≈ 38.1 µM). Besides, the zone of inhibition at 100 µg/mL in experiment [8] was found to be 12 mm; in experiment [15] it was 18 mm. In addition, the “inhibition zone (IZ)” value in experiment [11] is “inactive”.

In the case of `CN[C@@H]1[C@H](O[C@H]2[C@H](O[C@H]3[C@H](O)[C@@H](O)[C@H](N=C(N)N)[C@@H](O)[C@@H]3N=C(N)N)O[C@@H](C)[C@]2(O)C=O)O[C@@H](CO)[C@H](O)[C@H]1O` [STREPTOMYCIN], the zone of inhibition at 50 µg/mL in [4] is 18 mm; in experiment [5], 22 mm; in experiment [6] it was 21 mm; in experiment [9], 17 mm; in [10], 22 mm; in experiment [14] it was 29 mm. In experiment [11], the “inhibition zone (IZ)” value is “inactive”.

In the case of `CN1C(N2CCN(Cc3ccc([N+](=O)[O-])s3)CC2)=NS(=O)(=O)c2ccccc21`, the zone of inhibition at 100 µg/mL was 16 mm in [1]; 18 mm in experiment [2]; 12 mm in experiment [3]; 17 mm in [8]; 16 mm in experiment [12]; 13 mm in [13]. In addition, the zone of inhibition at 100 µg/mL in experiment [15] came to 12 mm. In addition, the zone of inhibition at 50 µg/mL in [4] is 14 mm; in experiment [10], 10 mm. For the same compound, the “diameter of the inhibition zone (DIZ)” value in experiment [5], in [6], in experiment [9] and in experiment [14] was “inactive” in each case. The same compound registered an MIC in experiment [7] above 16 mg/L. Moreover, the “inhibition zone (IZ)” value in experiment [11] is “inactive”.

With `O=[N+]([O-])c1ccc(CN2CCN(C3=NS(=O)(=O)c4ccccc4N3c3ccccc3)CC2)s1`, the zone of inhibition at 100 µg/mL came out at 16 mm in [1]; 14 mm in experiment [2]; 13 mm in experiment [3]; 12 mm in [8]; 14 mm in [12]; 12 mm in [13]. Besides, in experiment [15], the zone of inhibition at 100 µg/mL is 12 mm. Also, the “diameter of the inhibition zone (DIZ)” value in experiment [4], in experiment [5], in [6], in experiment [9] and in experiment [14] was “inactive” in each case. For the same compound, in experiment [7], the minimum inhibitory concentration (MIC) is above 16 mg/L. In addition, in experiment [10], the zone of inhibition at 50 µg/mL is 9 mm. Also, the “inhibition zone (IZ)” value in [11] was “inactive”.

Regarding `O=C(O)c1cn(C2CC2)c2cc(N3CCNCC3)c(F)cc2c1=O` [CIPROFLOXACIN], the zone of inhibition at 50 µg/mL in [4] came to 34 mm; in experiment [5], 20 mm; in experiment [6], 38 mm; in experiment [9], 32 mm; in experiment [10], 26 mm; in [14], 30 mm. Moreover, the zone of inhibition at 25 µg/mL in experiment [16] was found to be 21 mm; in [17], 40 mm. Moreover, the “inhibition zone (IZ)” value in [11] was “inactive”.

For `CCN1C(N2CCN(Cc3ccc([N+](=O)[O-])s3)CC2)=NS(=O)(=O)c2ccccc21`, the zone of inhibition at 100 µg/mL in experiment [1] came out at 15 mm; in experiment [2], 16 mm; in [3], 14 mm; in experiment [8], 14 mm; in experiment [12], 18 mm; in experiment [13] it was 11 mm. Further, the zone of inhibition at 100 µg/mL in [15] worked out at 11 mm. Further, the zone of inhibition at 50 µg/mL in [4] was 12 mm; in [10] it was 10 mm. Moreover, the “diameter of the inhibition zone (DIZ)” value in experiment [5], in [6], in experiment [9] and in experiment [14] was “inactive” each time. For the same compound, in [7], the MIC turned out to be 4 mg/L (≈ 9.18 µM). In addition, the “inhibition zone (IZ)” value in [11] was “inactive”.

As for `O=[N+]([O-])c1ccc(CN2CCN(C3=NS(=O)(=O)c4ccccc4N3c3ccccc3)CC2)o1`, the zone of inhibition at 100 µg/mL in experiment [1] is 20 mm; in experiment [2] it was 19 mm; in experiment [3], 15 mm; in experiment [8] it was 11 mm; in experiment [12], 20 mm; in [13], 15 mm. In [15], the zone of inhibition at 100 µg/mL was found to be 15 mm. Also, the zone of inhibition at 50 µg/mL in [4] was found to be 15 mm; in [6], 14 mm; in experiment [10] it was 14 mm; in experiment [14] it was 10 mm. For the same compound, the “diameter of the inhibition zone (DIZ)” value in [5] and in experiment [9] was “inactive” each time. The compound also had an MIC in experiment [7] of 2 mg/L (≈ 4.28 µM). In addition, the “inhibition zone (IZ)” value in experiment [11] is “inactive”.

Values taken from ChEMBL document CHEMBL1250501, “Anti-tubercular agents. Part 5: synthesis and biological evaluation of benzothiadiazine 1,1-dioxide based congeners” (Eur J Med Chem, 2010).
